Data reported in ChEMBL document CHEMBL3112482, “Nonclassical antifolates, part 5. Benzodiazepine analogs as a new class of DHFR inhibitors: synthesis, antitumor testing and molecular modeling study” (Eur J Med Chem, 2014).

Assays:
Format in all cases: functional
[1] = system: SNB-75; assay: Growth inhibition of human SNB75 cells at 10 uM after 48 hrs; conditions: SNB-75, 48 h, read-out: GI
Summary of the method: (§1)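 NCI 60-cell-line disease-oriented human tumor panel, single-dose primary screen at 10 µM. Data given as mean-graph percent growth of treated cells, reported as percent growth inhibition (GI %).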

[2] = system: SK-MEL-28; assay: Growth inhibition of human SK-MEL-28 cells at 10 uM after 48 hrs; conditions: SK-MEL-28, 48 h, read-out: GI; summary of the method: as §1
[3] = Growth inhibition of human NCI-ADR-RES cells at 10 uM after 48 hrs; conditions: read-out: GI
Summary of the method: (§2)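 Single-dose primary screen in the NCI 60 human tumour cell line panel, run at the NCI facility. The panel covers nine subpanels: leukaemia, non-small cell lung, colon, CNS, melanoma, ovarian, renal, prostate and breast. Read-out was percent growth of treated cells, shown as a mean graph and reported as percent growth inhibition.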

[4] = system: OVCAR-3; assay: Growth inhibition of human OVCAR3 cells at 10 uM after 48 hrs; conditions: OVCAR-3, 48 h, read-out: GI; summary of the method: as §2
[5] = system: SF-268; assay: Growth inhibition of human SF268 cells at 10 uM after 48 hrs; conditions: SF-268, 48 h, read-out: GI; summary of the method: as §1
[6] = Growth inhibition of human SF539 cells at 10 uM after 48 hrs; conditions: SF-539, 48 h, read-out: GI; summary of the method: as §1
[7] = system: CCRF-CEM; assay: Growth inhibition of human CCRF-CEM cells at 10 uM after 48 hrs; conditions: read-out: GI; summary of the method: as §2
[8] = system: HT-29; assay: Growth inhibition of human HT-29 cells at 10 uM after 48 hrs; conditions: HT-29, 48 h, read-out: GI; summary of the method: as §2
[9] = Growth inhibition of human OVCAR5 cells at 10 uM after 48 hrs; conditions: OVCAR-5, 48 h, read-out: GI; summary of the method: as §2
[10] = system: K562; assay: Growth inhibition of human K562 cells at 10 uM after 48 hrs; conditions: K562, 48 h, read-out: GI; summary of the method: as §2
[11] = system: SK-MEL-2; assay: Growth inhibition of human SK-MEL-2 cells at 10 uM after 48 hrs; conditions: SK-MEL-2, 48 h, read-out: GI; summary of the method: as §1
[12] = Growth inhibition of human UACC257 cells at 10 uM after 48 hrs; conditions: UACC-257, 48 h, read-out: GI; summary of the method: as §1
[13] = system: TK-10; assay: Growth inhibition of human TK10 cells at 10 uM after 48 hrs; conditions: TK-10, 48 h, read-out: GI; summary of the method: as §1
[14] = system: SK-OV-3; assay: Growth inhibition of human SKOV3 cells at 10 uM after 48 hrs; conditions: SK-OV-3, 48 h, read-out: GI; summary of the method: as §1
[15] = system: A549; assay: Growth inhibition of human A549 cells at 10 uM after 48 hrs; conditions: A549, 48 h, read-out: GI; summary of the method: as §2
[16] = system: SW-620; assay: Growth inhibition of human SW620 cells at 10 uM after 48 hrs; conditions: SW-620, 48 h, read-out: GI; summary of the method: as §1
[17] = system: CAKI-1; assay: Growth inhibition of human CAKI-1 cells at 10 uM after 48 hrs; conditions: CAKI-1, 48 h, read-out: GI; summary of the method: as §2
[18] = Growth inhibition of human UO31 cells at 10 uM after 48 hrs; conditions: UO-31, 48 h, read-out: GI; summary of the method: as §1
[19] = system: BT-549; assay: Growth inhibition of human BT549 cells at 10 uM after 48 hrs; conditions: BT-549, 48 h, read-out: GI; summary of the method: as §2
[20] = system: 786-0; assay: Growth inhibition of human 786-0 cells at 10 uM after 48 hrs; conditions: 786-0, 48 h, read-out: GI; summary of the method: as §2
[21] = system: MCF7; assay: Growth inhibition of human MCF7 cells at 10 uM after 48 hrs; conditions: MCF7, 48 h, read-out: GI; summary of the method: as §2
[22] = system: SNB-19; assay: Growth inhibition of human SNB19 cells at 10 uM after 48 hrs; conditions: SNB-19, 48 h, read-out: GI; summary of the method: as §1
[23] = system: SR; assay: Growth inhibition of human SR cells at 10 uM after 48 hrs; conditions: read-out: GI; summary of the method: as §1
[24] = system: MOLT-4; assay: Growth inhibition of human MOLT4 cells at 10 uM after 48 hrs; conditions: MOLT-4, 48 h, read-out: GI; summary of the method: as §2
[25] = Growth inhibition of human EKVX cells at 10 uM after 48 hrs; conditions: read-out: GI; summary of the method: as §2
[26] = system: OVCAR-8; assay: Growth inhibition of human OVCAR8 cells at 10 uM after 48 hrs; conditions: OVCAR-8, 48 h, read-out: GI; summary of the method: as §2
[27] = Growth inhibition of human OVCAR4 cells at 10 uM after 48 hrs; conditions: OVCAR-4, 48 h, read-out: GI; summary of the method: as §2
[28] = Growth inhibition of human HCC2998 cells at 10 uM after 48 hrs; conditions: HCC 2998, 48 h, read-out: GI; summary of the method: as §2
[29] = system: MDA-MB-435; assay: Growth inhibition of human MDA-MB-435 cells at 10 uM after 48 hrs; conditions: MDA-MB-435, 48 h, read-out: GI; summary of the method: as §2
[30] = system: PC-3; assay: Growth inhibition of human PC3 cells at 10 uM after 48 hrs; conditions: PC-3, 48 h, read-out: GI; summary of the method: as §2
[31] = system: NCI-H23; assay: Growth inhibition of human NCI-H23 cells at 10 uM after 48 hrs; conditions: NCI-H23, 48 h, read-out: GI; summary of the method: as §2
[32] = system: NCI-H322M; assay: Growth inhibition of human NCI-H322M cells at 10 uM after 48 hrs; conditions: read-out: GI; summary of the method: as §2
[33] = Growth inhibition of human Hs 578T cells at 10 uM after 48 hrs; conditions: read-out: GI; summary of the method: as §2
[34] = system: MDA-MB-231; assay: Growth inhibition of human MDA-MB-231 cells at 10 uM after 48 hrs; conditions: MDA-MB-231, 48 h, read-out: GI; summary of the method: as §2
[35] = system: NCI-H460; assay: Growth inhibition of human NCI-H460 cells at 10 uM after 48 hrs; conditions: NCI-H460, 48 h, read-out: GI; summary of the method: as §2
[36] = system: T47D; assay: Growth inhibition of human T47D cells at 10 uM after 48 hrs; conditions: read-out: GI; summary of the method: as §1
[37] = system: NCI-H226; assay: Growth inhibition of human NCI-H226 cells at 10 uM after 48 hrs; conditions: NCI-H226, 48 h, read-out: GI; summary of the method: as §2

COc1ccc(/C=C2\CCCc3c2nc(C)nc3-c2ccc(OC)cc2)cc1
inhibition of growth at 10 µM [1]: < 30% | inhibition of growth at 10 µM [2]: < 30% | inhibition of growth at 10 µM [3]: < 30% | inhibition of growth at 10 µM [4]: < 30% | inhibition of growth at 10 µM [5]: < 30% | inhibition of growth at 10 µM [6]: < 30% | inhibition of growth at 10 µM [7]: < 30% | inhibition of growth at 10 µM [8]: < 30% | inhibition of growth at 10 µM [9]: < 30% | inhibition of growth at 10 µM [10]: < 30% | inhibition of growth at 10 µM [11]: < 30% | inhibition of growth at 10 µM [12]: < 30% | inhibition of growth at 10 µM [13]: < 30% | inhibition of growth at 10 µM [14]: < 30% | inhibition of growth at 10 µM [15]: < 30% | inhibition of growth at 10 µM [16]: < 30% | inhibition of growth at 10 µM [17]: < 30% | inhibition of growth at 10 µM [18]: < 30% | inhibition of growth at 10 µM [19]: < 30% | inhibition of growth at 10 µM [20]: < 30% | inhibition of growth at 10 µM [21]: < 30% | inhibition of growth at 10 µM [22]: < 30% | inhibition of growth at 10 µM [23]: < 30% | inhibition of growth at 10 µM [24]: < 30% | inhibition of growth at 10 µM [25]: < 30% | inhibition of growth at 10 µM [26]: < 30% | inhibition of growth at 10 µM [27]: < 30% | inhibition of growth at 10 µM [28]: < 30% | inhibition of growth at 10 µM [29]: 40.5% | inhibition of growth at 10 µM [30]: < 30% | inhibition of growth at 10 µM [31]: < 30% | inhibition of growth at 10 µM [32]: < 30% | inhibition of growth at 10 µM [33]: < 30% | inhibition of growth at 10 µM [34]: < 30% | inhibition of growth at 10 µM [35]: < 30% | inhibition of growth at 10 µM [36]: < 30% | inhibition of growth at 10 µM [37]: < 30%
